pIC50: −log10 of the molar value. In brackets after ≈: the same amount, converted by molar mass.
How the values were obtained:
[1] = tested on: Mycobacterium tuberculosis; assay: Antimycobacterial activity against Mycobacterium tuberculosis H37Rv assessed as bacterial growth inhibition under replicating, aerobic condition by microplate Alamar blue assay; assay type: functional
How it was run: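 Read-out is MIC90, the lowest concentration giving 90% growth inhibition of M.tb H37Rv, in µg/mL. Bacteria were grown under aerobic, replicating conditions (MABA).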

hERG (KCNH2) [2] = biological target: T1, hERG (KCNH2) (Homo sapiens, UniProt Q12809); assay: Inhibition of human ERG at 3 uM relative to control
[3] = tested on: Mycobacterium tuberculosis; assay: Antimycobacterial activity against Mycobacterium tuberculosis H37Rv assessed as bacterial growth inhibition incubated for 10 days under anerobic condition followed by incubation under ambient gaseous condition for […] by low oxygen recovery assay; assay type: functional
How it was run: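 Read-out is MIC90, the lowest concentration giving 90% growth inhibition of M.tb H37Rv, in µg/mL. Bacteria were held under non-replicating, low-oxygen conditions (LORA).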

[4] = Protein binding in human plasma; assay type: ADME, cell-free; conditions: read-out: PPB
[5] = Intrinsic clearance in human liver microsomes assessed per mg protein; assay type: ADME, Microsome; conditions: read-out: CLH
How it was run: (§1)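 Clearance of compound by human or mouse liver microsomes, expressed as µL/min/mg protein.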

[6] = Clearance in CD-1 mouse at 2 to 3 mg/kg, iv administered as single bolus dose; assay type: ADME, organism-based; conditions: in vivo
How it was run: (§2)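 Male CD-1 mice received a single intravenous bolus at 2–3 mg/kg. Reported values are IV clearance and the apparent volume of distribution during the terminal phase, in L/kg.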

[7] = AUC (0 to infinity) in CD-1 mouse at 10 mg/kg, po via gavage administered as single dose; assay type: ADME, organism-based; set-up: dose 10 mg/kg, route oral, time infinity; conditions: in vivo
How it was run: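 Male CD-1 mice given a single 10 mg/kg dose by oral gavage. Exposure is reported as area under the curve from 0 to infinity in µg*h/mL.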

[8] = Oral bioavailability in CD-1 mouse at 10 mg/kg administered via gavage as single dose; assay type: ADME, organism-based; conditions: in vivo
Vero = assay: Cytotoxicity against African green monkey Vero cells assessed as reduction in cell viability incubated for 72 hrs by […] assay; assay type: cell-based; conditions: Chlorocebus sabaeus
[9] = Intrinsic clearance in mouse liver microsomes assessed per mg protein; assay type: ADME, Microsome; conditions: read-out: CLH; how it was run: as §1
[10] = biological target: Voltage-gated inwardly rectifying potassium channel KCNH2 (Homo sapiens, UniProt Q12809); assay: Inhibition of human ERG
[11] = Apparent volume of distribution during terminal phase in CD-1 mouse at 2 to 3 mg/kg, iv administered as single bolus dose; assay type: ADME, organism-based; conditions: in vivo; how it was run: as §2
hERG (KCNH2) [12] = biological target: T1, hERG (KCNH2); assay: Inhibition of human ERG at 10 uM relative to control

T1 sequence (Q12809 whole entry): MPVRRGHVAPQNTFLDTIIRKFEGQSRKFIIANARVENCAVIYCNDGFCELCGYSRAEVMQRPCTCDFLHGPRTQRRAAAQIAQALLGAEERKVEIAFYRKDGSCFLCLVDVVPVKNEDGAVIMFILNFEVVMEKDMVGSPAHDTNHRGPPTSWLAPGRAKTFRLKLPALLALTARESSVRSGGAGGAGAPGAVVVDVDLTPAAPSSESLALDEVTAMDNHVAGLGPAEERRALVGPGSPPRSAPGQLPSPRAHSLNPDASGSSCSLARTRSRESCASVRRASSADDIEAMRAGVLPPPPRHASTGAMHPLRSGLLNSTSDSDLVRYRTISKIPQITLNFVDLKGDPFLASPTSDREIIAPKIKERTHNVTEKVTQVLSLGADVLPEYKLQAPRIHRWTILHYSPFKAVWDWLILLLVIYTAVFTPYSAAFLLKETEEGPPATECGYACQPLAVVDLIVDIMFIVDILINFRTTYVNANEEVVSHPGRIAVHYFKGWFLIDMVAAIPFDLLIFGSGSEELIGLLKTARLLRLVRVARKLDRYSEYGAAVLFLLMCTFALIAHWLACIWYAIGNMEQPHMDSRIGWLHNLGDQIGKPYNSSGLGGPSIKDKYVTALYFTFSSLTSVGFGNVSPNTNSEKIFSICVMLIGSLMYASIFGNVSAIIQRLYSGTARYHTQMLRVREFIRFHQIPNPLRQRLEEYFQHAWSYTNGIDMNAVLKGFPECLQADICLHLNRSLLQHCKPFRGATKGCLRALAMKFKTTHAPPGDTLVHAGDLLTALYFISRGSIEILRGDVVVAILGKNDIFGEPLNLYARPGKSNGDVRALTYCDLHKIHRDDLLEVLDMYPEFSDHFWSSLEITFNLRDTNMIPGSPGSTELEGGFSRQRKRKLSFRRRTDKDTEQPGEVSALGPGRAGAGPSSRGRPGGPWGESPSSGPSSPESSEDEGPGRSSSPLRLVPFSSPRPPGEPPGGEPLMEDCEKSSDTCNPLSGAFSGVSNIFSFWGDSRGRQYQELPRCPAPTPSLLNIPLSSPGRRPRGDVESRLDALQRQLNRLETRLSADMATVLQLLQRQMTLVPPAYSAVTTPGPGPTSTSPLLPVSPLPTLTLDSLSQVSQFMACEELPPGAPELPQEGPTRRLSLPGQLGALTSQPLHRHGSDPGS
Voltage-gated inwardly rectifying potassium channel KCNH2, sequence (Q12809 whole entry): as above

## CCSc1cc([C@](O)(CCN(C)C)[C@H](c2cccc(C)c2)c2cc3cc(C#N)ccc3nc2OC)cc(N(C)C)n1 (racemic)
[1]
  MIC90: 0.12 µg/mL (≈ 0.211 µM)
hERG (KCNH2) [2]
  inhibition at 3 µM: 51%
[3]
  MIC90: 0.17 µg/mL (≈ 0.298 µM)

## COc1cc([C@](O)(CCN(C)C)[C@@H](c2cc3cc(Br)ccc3nc2OC)c2cc(OC)nc(OC)c2OC)cc(OC)n1 (racemic) [TBAJ-876]
[4]
  fraction unbound: < 0.005

## CCSc1cc([C@](O)(CCN(C)C)[C@H](c2cccc(C)c2)c2cc3cc(Br)ccc3nc2OC)cc(N(C)C)n1 (racemic)
[1]
  MIC90: 0.14 µg/mL (≈ 0.224 µM)
hERG (KCNH2) [2]
  inhibition at 3 µM: 23%
[3]
  MIC90: 0.12 µg/mL (≈ 0.192 µM)

## COc1cc([C@](O)(CCN(C)C)[C@@H](c2cc3cc(Br)ccc3nc2OC)c2cccc(OC)c2F)cc(OC)n1 (racemic) [TBAJ-587]
[5]
  microsomal CLint: 2.2 µL/min/mg
[4]
  fraction unbound: < 0.005
[3]
  MIC90: 0.01 µg/mL (≈ 0.0163 µM)

## COc1cccc([C@H](c2cc3cc(C#N)ccc3nc2OC)[C@@](O)(CCN(C)C)c2cc(SC)nc(SC)c2)c1F (racemic)
[6]
  clearance: 44 mL/min/kg
[1]
  MIC90: 0.03 µg/mL (≈ 0.0506 µM)
[7]
  AUC(0-inf): 1100 ng·h/mL
[8]
  bioavailability: 28%
Vero
  IC50: > 10 µg/mL
[9]
  microsomal CLint: 20 µL/min/mg
[10]
  pIC50: 5.29
[5]
  microsomal CLint: 15 µL/min/mg
[11]
  Vz/F: 53 L/kg
[3]
  MIC90: 0.05 µg/mL (≈ 0.0844 µM)

## CCSc1cc([C@](O)(CCN(C)C)[C@@H](c2cc3cc(Br)ccc3nc2OC)c2cccc(OC)c2F)cc(SCC)n1 (racemic)
[6]
  clearance: 3.6 mL/min/kg
[1]
  MIC90: < 0.02 µg/mL
[7]
  AUC(0-inf): 11900 ng·h/mL
[8]
  bioavailability: 25%
Vero
  IC50: 6.5 µg/mL (≈ 9.63 µM)
[9]
  microsomal CLint: 12 µL/min/mg
[10]
  pIC50: < 5.00
[5]
  microsomal CLint: 4.9 µL/min/mg
[11]
  Vz/F: 14 L/kg
[3]
  MIC90: < 0.02 µg/mL

## CCOc1cc([C@](O)(CCN(C)C)[C@H](c2cccc(C)c2)c2cc3cc(Br)ccc3nc2OC)cc(OC)n1 (racemic)
[6]
  clearance: 12 mL/min/kg
[1]
  MIC90: < 0.02 µg/mL
[7]
  AUC(0-inf): 9400 ng·h/mL
[8]
  bioavailability: 65%
Vero
  IC50: > 10 µg/mL
[9]
  microsomal CLint: 7.8 µL/min/mg
[10]
  pIC50: < 5.00
[5]
  microsomal CLint: 4.4 µL/min/mg
[11]
  Vz/F: 45 L/kg
[3]
  MIC90: < 0.02 µg/mL

## COc1nc2ccc(Br)cc2cc1[C@@H](c1ccccc1)[C@@](O)(CCN(C)C)c1cccc2ccccc12 [BEDAQUILINE]
[1]
  MIC90: 0.03 µg/mL (≈ 0.054 µM)
[7]
  AUC(0-inf): 17400 ng·h/mL
[4]
  fraction unbound: < 0.005
[3]
  MIC90: 0.06 µg/mL (≈ 0.108 µM)

## COc1nc2ccc(Br)cc2cc1[C@@H](c1cccc(C)c1F)[C@@](O)(CCN(C)C)c1cc(SC)nc(SC)c1 (racemic)
[1]
  MIC90: < 0.004 µg/mL
hERG (KCNH2) [2]
  inhibition at 3 µM: 13%
[3]
  MIC90: 0.06 µg/mL (≈ 0.0951 µM)

## COc1cc([C@](O)(CCN(C)C)[C@@H](c2cc3cc(Br)ccc3nc2OC)c2cccc(OC)c2F)cc(OC(F)F)n1 (racemic)
[6]
  clearance: 9.7 mL/min/kg
[1]
  MIC90: 0.04 µg/mL (≈ 0.0615 µM)
[7]
  AUC(0-inf): 14400 ng·h/mL
[8]
  bioavailability: 83%
Vero
  IC50: > 10 µg/mL
[9]
  microsomal CLint: 6.4 µL/min/mg
[10]
  pIC50: < 4.52
[5]
  microsomal CLint: 0.1 µL/min/mg
[11]
  Vz/F: 18 L/kg
[3]
  MIC90: < 0.02 µg/mL

## COc1nc2ccc(Br)cc2cc1[C@@H](c1ccnc(OC)c1OC)[C@@](O)(CCN(C)C)c1cc(SC)nc(SC)c1 (racemic)
[6]
  clearance: 18 mL/min/kg
[1]
  MIC90: < 0.02 µg/mL
[7]
  AUC(0-inf): 3900 ng·h/mL
[8]
  bioavailability: 41%
Vero
  IC50: > 10 µg/mL
[9]
  microsomal CLint: 10 µL/min/mg
[10]
  pIC50: 5.55
[5]
  microsomal CLint: 8.8 µL/min/mg
[11]
  Vz/F: 64 L/kg
[3]
  MIC90: < 0.02 µg/mL

## COc1cc([C@](O)(CCN(C)C)[C@@H](c2cc3cc(C#N)ccc3nc2OC)c2ccnc(OC)c2OC)cc(OC(F)F)n1 (racemic)
[6]
  clearance: 24 mL/min/kg
[1]
  MIC90: < 0.02 µg/mL
[7]
  AUC(0-inf): 3000 ng·h/mL
[8]
  bioavailability: 43%
Vero
  IC50: > 10 µg/mL
[9]
  microsomal CLint: 11 µL/min/mg
[10]
  pIC50: 5.15
[5]
  microsomal CLint: 2.5 µL/min/mg
[11]
  Vz/F: 40 L/kg
[3]
  MIC90: 0.04 µg/mL (≈ 0.0656 µM)

## COc1cc([C@](O)(CCN(C)C)[C@@H](c2cc3cc(Br)ccc3nc2OC)c2cccc(C)c2F)cc(OC(F)F)n1 (racemic)
hERG (KCNH2) [12]
  inhibition at 10 µM: 3%
[1]
  MIC90: 0.01 µg/mL (≈ 0.0158 µM)
[3]
  MIC90: 0.03 µg/mL (≈ 0.0473 µM)

## CCOc1cc([C@](O)(CCN(C)C)[C@@H](c2cc3cc(Br)ccc3nc2OC)c2c(OC)cncc2OC)cc(OC(C)C)n1 (racemic)
[6]
  clearance: 2.7 mL/min/kg
[1]
  MIC90: < 0.02 µg/mL
[7]
  AUC(0-inf): 33000 ng·h/mL
[8]
  bioavailability: 58%
Vero
  IC50: > 10 µg/mL
[9]
  microsomal CLint: 2.3 µL/min/mg
[10]
  pIC50: < 5.00
[5]
  microsomal CLint: 1.1 µL/min/mg
[11]
  Vz/F: 20 L/kg
[3]
  MIC90: < 0.02 µg/mL

## COc1nc2ccc(C#N)cc2cc1[C@@H](c1cccc(C)c1F)[C@@](O)(CCN(C)C)c1cc(SC)nc(SC)c1 (racemic)
[6]
  clearance: 22 mL/min/kg
[1]
  MIC90: 0.02 µg/mL (≈ 0.0347 µM)
[7]
  AUC(0-inf): 2400 ng·h/mL
[8]
  bioavailability: 31%
Vero
  IC50: > 10 µg/mL
[9]
  microsomal CLint: 13 µL/min/mg
[10]
  pIC50: < 5.00
[5]
  microsomal CLint: 9.2 µL/min/mg
[11]
  Vz/F: 79 L/kg
[3]
  MIC90: 0.17 µg/mL (≈ 0.295 µM)

From ChEMBL document CHEMBL4610003 (Bioorg Med Chem, 2020)
